A short description of this data set: Toxicity liver stage against HepG2, at 10uM. In kind it is cell-based. Also noted: test concentration 10 uM, cell line HepG2-A16-CD81EGFP. To be noted: human, HepG2-A16-CD81EGFP cells; read-out: INHIBITION
A digest of the protocol:
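Uninfected HepG2-A16-CD81EGFP cells, 3 × 10^3 per well, 1536-well, plated on prespotted compound at 10 μM final, parasite-free screening media added to match infected plates; puromycin 10 μM positive, DMSO 0.5% negative; run in parallel with 48 h PbLuc assay at 37 °C, 5% CO2; viability by CellTiter-Glo luminescence, normalized to controls.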
Consider `c1cc(-c2nnc([C@H]3CCN(C4CCOCC4)C3)o2)ccn1`, for which the cytotoxicity at 10 µM was -61.3%.
As for `COc1ccc(CNc2c(N3CCN(C(C)=O)CC3)c(=O)c2=O)cc1`, the figure is -2.36%; as for `Cc1cnc2c(c1NCc1cccs1)c(=O)n(C)c(=O)n2C`, 0.319%.
Take `O=C(NCCNc1cc(N2CCCC2)cnn1)Nc1ccccc1F`: the cytotoxicity at 10 µM is -0.367%.
Consider `COC[C@@H]1CN(C)C(=O)[C@@H]2CCN(Cc3ccco3)CC[C@H]12`, for which the cytotoxicity at 10 µM was -6.13%.
Take `COCCN1CCc2ncc(CNc3cc(N(C)C)ncn3)n2CC1`: the cytotoxicity at 10 µM was -1.95%.
In the case of `c1cnn(Cc2nnc3n2CCCN(c2nccs2)C3)c1`, the cytotoxicity at 10 µM came out at 9.37%.
In the case of `CC(C)CN1C(=O)CO[C@@H]2CN(C(=O)CC(F)(F)F)C[C@H]21`, the cytotoxicity at 10 µM was -1.74%.
Turning to `Cc1cccc(C(=O)N2CCO[C@H]3[C@H](OCCN(C)C)CC[C@@H]32)n1`, the cytotoxicity at 10 µM is 3.31%.
For `COC(=O)C1CCN(C(=O)c2cc(Br)ccc2-n2cnnn2)CC1` the value was 4.67%.
Consider `CC(C)CN1C(=O)CC(N2CCN(c3ccc(F)cc3)CC2)C1=O` (stereo not given), for which the cytotoxicity at 10 µM stood at 6.56%.
Regarding `O=C(CC1Cn2ncnc2NC1=O)Nc1cccc(C(F)(F)F)c1` (stereo not given), the cytotoxicity at 10 µM was 6.17%.
As for `CCOc1ccc(N2CCCN=C2NC(=O)c2cccc(C)c2)cc1`, the cytotoxicity at 10 µM worked out at 1.61%.
As for `O=C(Cc1cccs1)NCc1ccnc(C2CCCOC2)n1` (stereo not given), the cytotoxicity at 10 µM amounted to 1.2%.
On to `Cc1cccc(Cc2cc(C)nc(C3CCCNC3)c2)c1` (stereo not given), for which the cytotoxicity at 10 µM was found to be 1.58%.
With `CNc1cncc(C2CCCN2C(=O)c2ccc3c(c2)CCC3)n1` (stereo not given), the cytotoxicity at 10 µM was -15.1%.
For `COc1ccc(C2Nc3ccccc3C3=NCCCN32)cc1OC` (stereo not given), the cytotoxicity at 10 µM is 6.05%.
For `CC1(C(=O)NCCc2ccc(F)cc2)CCOCC1` the value was 5.42%.
On to `O=C(c1ccc(Cl)cc1)N1CCn2c(nn(-c3cccc(Cl)c3)c2=O)C1`, for which the cytotoxicity at 10 µM was 5.84%.
As to `CN(C(=O)CSc1ncc[nH]1)C1CC1`, the cytotoxicity at 10 µM stood at 7.97%.
Regarding `Cc1cnc(N2CCC(OCCN3CCCCC3)C2)nc1C` (stereo not given), the cytotoxicity at 10 µM was -43.9%.
For `COc1ccc(Cc2noc(C3=NN(C)C(=O)CC3)n2)cc1OC` the value was 13.3%; for `O=C(NCC1CCN(CCc2ccccc2)C1)NCC1(O)CCC1` (stereo not given), -0.128%.
In the case of `CCc1ccc(CNc2cc(-c3ccoc3C)nn2CCO)o1`, the cytotoxicity at 10 µM was 0.485%.
Turning to `Cc1cc(S(C)(=O)=O)c(C)c(S(=O)(=O)NCC2CCC2)c1`, the cytotoxicity at 10 µM turned out to be 16.3%.
For `COc1ccc(C)cc1C(C)NS(=O)(=O)c1ccc2c(c1)CCC(=O)N2` (stereo not given), the cytotoxicity at 10 µM was -33%.
For `Cc1cc(CNC(=O)N2CCN(c3ccc(Cl)cn3)CC2)c(C)o1`, the cytotoxicity at 10 µM was found to be 13.9%.
For the molecule `Cc1nc(CNC(=O)N2CCN(c3ccc(Cl)cn3)CC2)sc1C`, the cytotoxicity at 10 µM was determined as 3.92%.
In the case of `CN(Cc1ccc2c(c1)OCCO2)c1ncc(S(N)(=O)=O)s1`, the cytotoxicity at 10 µM is 0.482%.
`CNC(=O)c1cccc(NC(=O)c2ccnc(N(C)C)c2)c1C`: the cytotoxicity at 10 µM is 4.9%.
As for `CCn1nc(C)cc1C(=O)NCc1cc(N(C)C)nc2ccccc12`, the figure is 10.6%; as for `Cc1cc(S(=O)(=O)N2CCCc3cc(Br)ccc32)sc1C(=O)O`, 2.91%; as for `COCCSCC(=O)NC1(c2cccc(Br)c2)CC1`, 13.3%.
Regarding `CCOc1cc(CN(C)CCC(=O)OC)ccc1OC(F)F`, the cytotoxicity at 10 µM was -0.769%.
For `CCN(CC)C(CNS(=O)(=O)c1ccc(C(N)=O)cc1)c1ccco1` (stereo not given) the value was -8.64%; for `Cc1sc2nc(C(F)(F)F)nc(N3CCCN(C)CC3)c2c1C`, -26.8%; for `Cc1nnc2n1CCN(C(=O)c1cnc(C3CC3)s1)C2`, -5.19%.
With `O=C(C[S+]([O-])Cc1cccc(F)c1)NC1CCCC1` (stereo not given), the cytotoxicity at 10 µM is 1.79%.
`CC(C(=O)Nc1ncccn1)N1CCC(n2ccnc2)CC1` (stereo not given): the cytotoxicity at 10 µM was -8.15%.
For `Cc1[nH]ccc1C(=O)N(C)C1CC(=O)N(Cc2ccccc2)C1=O` (stereo not given) the value was 8.76%.
Take `CSCC(CCO)NC(=O)c1cccc(C)c1Cl` (stereo not given): the cytotoxicity at 10 µM is 16.8%.
As for `COc1ccc(NC(C)c2nnnn2-c2ccccc2)cc1F` (stereo not given), the cytotoxicity at 10 µM was found to be 12.1%.
`Cc1cc2n(n1)CC(CNCCc1cnn(C)c1)CN2` (stereo not given): the cytotoxicity at 10 µM is 5.27%.
Consider `Cc1cc(C)cc(C(C)NC(=O)c2ccc(CS(C)(=O)=O)o2)c1` (stereo not given), for which the cytotoxicity at 10 µM stood at 2.49%.
As for `CN(C)C(=O)CCS(=O)(=O)Cc1cc(Cl)c2c(c1)OCCO2`, the cytotoxicity at 10 µM amounted to 9.15%.
For `CC(=O)N1CCN(CCNc2ncc(Br)cc2C)CC1` the value was 2.86%; for `COCC1CN(CCc2ccc(OC)c(OC)c2)Cc2c1cnn2C` (stereo not given), -105%; for `CCS(=O)(=O)N1CCC2(CC1)CN(c1ccsc1)C(=O)CO2`, -73.7%.
As for `CN(C)C(=O)CN1CCC2(CCCN(Cc3ccoc3)C2)C1=O` (stereo not given), the cytotoxicity at 10 µM is -103%.
With `CNC(=O)[C@@]12CCO[C@@H]1CCN(S(=O)(=O)c1cc(C)cc(C)c1)C2`, the cytotoxicity at 10 µM is -73.5%.
Turning to `Cc1nc(COC[C@H]2CCC[C@]23CN(CC2CC2)CCO3)cs1`, the cytotoxicity at 10 µM is -76.9%.
As for `CNC(=O)C1=NOC2(CCN(Cc3nccs3)C2)C1` (stereo not given), the figure is -73.4%; as for `CNCC(=O)Nc1ccc(-c2cnc(NCCS(C)(=O)=O)nc2)cc1`, -3.08%.
With `c1cc(CN2CCCN(c3ccc4cc[nH]c4n3)CC2)ccn1`, the cytotoxicity at 10 µM was -9.98%.
As for `CC(C)Cc1ncc2c(n1)CN(C(=O)Cn1c(=O)oc3ccccc31)C2`, the cytotoxicity at 10 µM is -36.2%.
For `Cc1cc(C(F)(F)F)nc(CNC(=O)C2CCCCCN2C)n1` (stereo not given) the value was -46%.
Take `COc1nc2c(cc1C(=O)N1CCCOC(CN3CCCC3)C1)CCC2` (stereo not given): the cytotoxicity at 10 µM is -48.8%.
Take `O=C(NCC1CCN(Cc2cc3ccccc3[nH]2)C1)C1CCCCC1` (stereo not given): the cytotoxicity at 10 µM stood at 9.81%.
For `CCCN1CCC(Cc2nc(CN3CCN(C)CC3)no2)CC1` the value was 1.25%.
Consider `Cc1cc(=O)c2ccccc2n1CC1CCN(C(C)C)C1` (stereo not given), for which the cytotoxicity at 10 µM was found to be 4.64%.
For `COc1cc(S(=O)(=O)N2C[C@@H](C)[C@@](C)(O)C2)c(C)cc1C` the value was -2.06%; for `CC(C)(O)CCc1cccc(C(=O)NCc2cnn3cccnc23)c1`, -44.8%; for `O=C(NCc1nc(NC2CCCC2)c2cc(Cl)ccc2n1)c1cscn1`, 7.12%.
As for `Cc1ccsc1-c1nc(CN(C)Cc2cc[nH]n2)c(C)o1`, the cytotoxicity at 10 µM is 10.3%.
As for `Cc1cc(F)ccc1N1CCC(N2C[C@@H](C)[C@@](C)(O)C2)CC1`, the figure is 8.79%.
Consider `CCN(CCO)C[C@@H]1CN(c2nc(C)cc(C)n2)C[C@@H]1CO`, for which the cytotoxicity at 10 µM was -5.34%.
As to `CC(C)[C@@H]1CN(CCCOc2ccc(F)cc2)C[C@H]1NS(C)(=O)=O`, the cytotoxicity at 10 µM is -46.4%.
As for `O=C(CCCn1cncn1)N1CCC2(CC1)[C@H](O)C[C@@H]2OCCO`, the figure is 5.3%; as for `CC(=O)N1CCCC(Cc2cncc(Br)c2)CC1` (stereo not given), 4.99%.
Consider `COc1ccc(CNC(=O)NC(C)(C(=O)O)c2ccco2)cc1F` (stereo not given), for which the cytotoxicity at 10 µM came to 0.808%.
As for `CCc1nnsc1C(=O)N1CCCC(n2ccnc2C(C)C)C1` (stereo not given), the cytotoxicity at 10 µM is -16%.
For `Cc1cnn(C2CCCN(C(=O)Cc3c(C)nn(C)c3C)C2)c1` (stereo not given) the value was -6.71%; for `NC(=O)c1ccc(C(=O)N2CCCCC2Cn2cccn2)s1` (stereo not given), 0.977%.
For `CC(Cn1cccn1)NC(=O)NCc1ccc(OC2CCCC2)nc1` (stereo not given), the cytotoxicity at 10 µM is -12.9%.
As for `CN1CCCc2cc(CNC(=O)c3cc[n+]([O-])cc3)ccc21`, the cytotoxicity at 10 µM is -1.11%.
For `Cc1nc(CN(C)C2CCN(CCn3cc(C#N)cn3)C2)no1` (stereo not given) the value was -3.82%; for `Cc1nc(COc2cccc(C#N)c2)no1`, -0.513%.
`O=C(CN1CC(n2cccn2)C1)NCCCc1ccccc1`: the cytotoxicity at 10 µM was -9.51%.
`COC(=O)c1ccc(N2CCN(C(=O)c3cc(C)on3)C(C)C2)cc1` (stereo not given): the cytotoxicity at 10 µM was -7.85%.
For `CC(C)c1nc(C2CCCN2CC(=O)Nc2ccc(Cl)cn2)no1` (stereo not given) the value was -3.13%; for `Cc1cnn(CC(C)NCc2ccc(OCc3ccncc3)cc2)c1` (stereo not given), 3.15%; for `Cc1ccc(CN(CCCn2ccnc2)Cc2ccccc2O)s1`, -14.6%.
For `CC(C)NC(=O)[C@@H]1C[C@@H]2CCN(Cc3ccoc3)C[C@H]2O1` the value was -109%.
As to `O=C(CO[C@@H]1CC[C@H]2[C@H]1OCCN2Cc1ccccn1)N1CCCC1`, the cytotoxicity at 10 µM is -3.98%.
`Cn1nc(C2CCCN(Cc3ccc(F)c(F)c3)C2)c2nccnc21` (stereo not given): the cytotoxicity at 10 µM is -2.9%.
As for `COCCN1CC[C@H]2CN(c3cc(OC)ncn3)C[C@@H]2C1=O`, the figure is 10.3%; as for `COCCN1CCOCC12CCN(c1nccs1)CC2`, -102%; as for `O=C(O)CN1CCC(F)(F)C2(CCN(c3ccccc3)C2)C1` (stereo not given), 10.7%.
For `COCCN1CCN(c2cccc(C)n2)Cc2ccc(C)nc21` the value was -106%; for `c1cncc(C2CC3(CCN(c4cnccn4)CC3)c3ccccc32)c1` (stereo not given), 11.2%; for `O=C(N1CCCC1)N1CCC[C@]2(C[C@@H](OCc3ccncc3)CO2)C1`, 7.19%.
`Cn1cc(CN2CC[C@@H](NS(C)(=O)=O)[C@@H]2Cc2cccnc2)cn1`: the cytotoxicity at 10 µM is -74.4%.
`CN(C)CCN1C[C@@H]2CN(c3ccccc3)C[C@@H]2C1=O`: the cytotoxicity at 10 µM was -94%.
As for `Cn1cc(N2CC3(CCN(Cc4ccsc4)CC3)OCC2=O)cn1`, the cytotoxicity at 10 µM is -82.8%.
For the molecule `COCC1CN(S(=O)(=O)Cc2ccccc2)Cc2c1cnn2C` (stereo not given), the cytotoxicity at 10 µM was -3.61%.
